From ChEMBL document CHEMBL4387709, “Discovery of Quinoline Analogues as Potent Antivirals against Enterovirus D68 (EV-D68)” (J Med Chem, 2019)

Tests used:
[1] = Selectivity index, ratio of CC50 for human RD cells to EC50 for Enterovirus D68 US/KY/14-18953 infected in human RD cells; assay type: toxicity, cell-based; conditions: read-out: Ratio CC50/EC50
enterovirus D68 = assay: Antiviral activity against Enterovirus D68 US/KY/14-18953 infected in human RD cells assessed as inhibition of virus-induced cytopathic effect incubated for 5 mins under shaking condition and measured after 3 days by neutral red dye-based photometric method; assay type: functional, organism-based; conditions: Enterovirus D, US/KY/14-18953, RD
Outline: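 RD cells seeded one day ahead to ~90% confluence, PBS (Mg/Ca) wash, infected at ~MOI 0.01 with EV-D68 in DMEM/2% FBS/30 mM MgCl2 at 33 °C, 5% CO2. Compounds and 1% P/S added after 1 h. Plates shaken ~5 min, held 3 days, viable cells stained with neutral red (66 µg/ml), A540 read. EC50 from dose-response fits, triplicates.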

RD = assay: Cytotoxicity against human RD cells after 3 days by neutral red dye-based photometric method; assay type: cell-based; conditions: rd, 72 h

| Structure (SMILES) | selectivity ratio [1] | EC50 (enterovirus D68) | CC50 (RD) |
| --- | --- | --- | --- |
| CC(C)Oc1cc(C(=O)NCCN2CCOCC2)c2ccccc2n1 | > 14.3 | 17.5 µM | > 250 µM |
| CN(C)CCNC(=O)c1cc(-c2ccccc2)nc2ccc(F)cc12 | 64.7 | 0.6 µM | 38.8 µM |
| CC(C)Oc1cc(C(=O)NCCN2CCCC2)c2ccccc2n1 | 21.7 | 1.7 µM | 36.9 µM |
| COc1ccc2nc(-c3ccccc3)cc(C(=O)NCCN(C)C)c2c1 | 3.9 | 8.1 µM | 31.8 µM |
| CCN(CC)CCNC(=O)c1cc(-c2ccc(OC)cc2)nc2ccccc12 | 13.2 | 2.4 µM | 31.6 µM |
| CCN(CC)CCNC(=O)c1cc(-c2ccc3c(c2)CCO3)nc2ccccc12 | 18.4 | 1.6 µM | 29.5 µM |
| CCN(CC)CCNC(=O)c1cc(-c2cccs2)nc2ccccc12 | 62.3 | 0.6 µM | 37.4 µM |
| CCN(CC)CCNC(=O)c1cc(-c2ccccc2)nc2ccc(OC)cc12 | 2.2 | 12.3 µM | 27.5 µM |
| CC(C)Oc1cc(C(=O)NCCCN(C)C)c2ccccc2n1 | 10.7 | 11.4 µM | 122 µM |
| CCN(CC)CCNC(=O)c1cc(-c2ccc(COC)cc2)nc2ccccc12 | 2.7 | 17.4 µM | 46.6 µM |
| CCN(CC)CCNC(=O)c1cc(OC2CCCC2)nc2ccccc12 | 1.7 | 6.8 µM | 11.7 µM |
| CCN(CC)CCNC(=O)c1cc(-c2ccc3c(c2)OCCO3)nc2ccccc12 | 5.5 | 9 µM | 49.9 µM |
| CCN(CC)CCNC(=O)c1cc(-c2ccccc2)nc2ccc(Cl)cc12 | 7.1 | 1.9 µM | 13.5 µM |
| CCN(CC)CCNC(=O)c1cc(-c2c(C)noc2C)nc2ccccc12 | – | > 50 µM | 129 µM |
| CCN(CC)CCNC(=O)c1cc(-c2ccccc2)nc2ccccc12 | 56.4 | 0.8 µM | 45.1 µM |
| CCN(CC)CCNC(=O)c1cc(OC)nc2ccccc12 | > 4.8 | 52.5 µM | > 250 µM |

| Structure (SMILES) | selectivity ratio [1] | EC50 (enterovirus D68) | CC50 (RD) |
| --- | --- | --- | --- |
| NNC(=O)c1cc(-c2ccccc2)nc2ccccc12 | > 3 | 100 µM | > 300 µM |
| O=C(NC1CN2CCC1CC2)c1cc(-c2ccccc2)nc2ccccc12 (stereo unspecified) | 13.3 | 3.5 µM | 46.5 µM |
| NNC(=O)c1cc(-c2cccs2)nc2ccccc12 | > 8.4 | 11.9 µM | > 100 µM |
| O=C(NCCN1CCCC1)c1cc(-c2ccccc2)nc2ccccc12 | 117 | 0.4 µM | 46.7 µM |
| CC(C)Oc1cc(C(=O)NCCN)c2ccccc2n1 | 42.5 | 3.5 µM | 149 µM |
| N=C(N)NC(=O)c1cc(-c2ccccc2)nc2ccccc12 | > 7.2 | 34.7 µM | > 250 µM |
| CCN(CC)CCNC(=O)c1cc(OCC(F)(F)F)nc2ccccc12 | 9.5 | 3.5 µM | 33.1 µM |
| CCN(CC)CCNC(=O)c1cc(-c2ccc(CN3CCOCC3)cc2)nc2ccccc12 | – | > 80 µM | 79.2 µM |
| CCN(CC)CCNC(=O)c1cc(-c2ccoc2)nc2ccccc12 | 81.7 | 1.5 µM | 122 µM |
| CCN(CC)CCNC(=O)c1cc(OC(C)C)nc2ccccc12 | 44.5 | 2.5 µM | 111 µM |
| CCN(CC)CCNC(=O)c1cc(-c2cnn(C)c2)nc2ccccc12 | – | > 100 µM | 251 µM |
| CC(C)Oc1cc(C(=O)N2CCN(C)CC2)c2ccccc2n1 | – | > 100 µM | > 300 µM |
| CCC(CC)Oc1cc(C(=O)NCCN(CC)CC)c2ccccc2n1 | – | > 10 µM | 9.5 µM |
| CCN(CC)CCNC(=O)c1cc(-c2ccc(-c3ccccc3)cc2)nc2ccccc12 | – | > 10 µM | 9.8 µM |
| Cc1ccc2c(c1)c1c3n2CCNC3CCC1 (stereo unspecified) | – | 8.4 µM | 19 µM |
